# NTR1 agonist: agonists of human NTR1, primary screen, imaging, U2OS cells, beta-arrestin-GFP, high content; 330,000 compounds, 0.17% hits; NTR1-U2OS beta-arrestin-GFP spot imaging, agonist mode; Neurotensin receptor type 1 (Homo sapiens), P30989; activation, % at 20 µM;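 active means activation at or above 40% of the spot to cytoplasm intensity ratio, with at least 20 cells analyzed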
# Target sequence (P30989 whole entry, looked up): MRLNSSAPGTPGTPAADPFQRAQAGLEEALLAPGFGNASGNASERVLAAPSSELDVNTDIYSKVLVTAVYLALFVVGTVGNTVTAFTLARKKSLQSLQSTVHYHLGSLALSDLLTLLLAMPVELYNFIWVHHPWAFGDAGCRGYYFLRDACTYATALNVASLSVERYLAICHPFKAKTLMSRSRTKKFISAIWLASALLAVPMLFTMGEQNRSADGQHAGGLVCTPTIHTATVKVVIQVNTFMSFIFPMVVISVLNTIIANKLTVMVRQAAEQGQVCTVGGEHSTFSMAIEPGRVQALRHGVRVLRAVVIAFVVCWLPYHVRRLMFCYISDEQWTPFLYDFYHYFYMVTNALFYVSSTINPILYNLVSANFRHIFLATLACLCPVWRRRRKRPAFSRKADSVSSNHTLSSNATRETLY
# APJ antag: antagonists of human apelin receptor APJ, primary screen, CHO-K1 cells, beta-arrestin complementation, luminescence; P35414; inhibition, % at 20 µM; 330,000 compounds, 0.32% hits; AID 2521, 2010;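 active means inhibition above about 40% at 20 µM, limit read from the data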;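 further: cells challenged with 10 nM apelin-13 agonist together with compound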
# CXCR6 block: CXCR6 receptor inhibitors, primary screen, cell-based, beta-arrestin, luminescence, CHO-K1 PathHunter, 1536-well; AID 602244, 2012; C-X-C chemokine receptor type 6 (Homo sapiens), O00574; 360,000 compounds, 0.36% hits; inhibition, % at 20 µM; in the data active means inhibition above about 34%, passing the limit was not always enough;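 further: antagonist mode with CXCL16 agonist at 10 nM final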
# CCR6 antag: CCR6 receptor antagonists, primary screen, cell-based, CHO-K1, luminescence, beta-arrestin, uHTS; CHO-K1 CCR6 PathHunter beta-arrestin, CCL20-stimulated; inhibition, % at 20 µM; 340,000 compounds, 0.49% hits;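 active means compounds whose inhibition of the agonist-driven luminescence signal at 20 µM reaches about 50%, limit read from the data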;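 further: cells stimulated with CCL20 at 14 nM final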
# m5-HT2A agonist: mouse Htr2a agonists via beta-arrestin recruitment, primary screen, cell-based, luminescence. 360,000 compounds, 0.66% hits. AID 624169, 2012. activation, % at 7.6 µM. CHO-K1 mHTR2A beta-arrestin complementation; percent of 30 µM serotonin response;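 active means activation above a run cutoff, the mean activation of all tested compounds plus 3 SD, cut at about 14% in these data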
# APJ ag: agonists of human apelin receptor APJ, primary screen, CHO-K1 cells, PathHunter beta-arrestin, luminescence | 0% DMSO wells, 100% apelin | 330,000 compounds, 0.11% hits | AID 2520, 2010 | P35414 | activation, % at 20 µM;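 active means activation more than six SD over the plate average, tested at 20 µM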
#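 Test system – PathHunter CHO-K1 APJ (AGTRL-1) beta-arrestin reporter cells · Input – 1000 cells/well · Compound – single test compound dose, 20 µM final, 1% DMSO · Times – compound stimulation 90 min at 25 °C, detection 60 min · Technique – beta-gal luminescence · Read-out basis – APJ–arrestin association signal · Control set – negative DMSO alone, positive Apelin-13 at 10 nM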
# A number is an active result; – = inactive; · = no result shown; ! = not confirmed by another sample. Shown are actives, neighbours in structure and some others; about 1.5% of the full set was active somewhere.
SMILES,NTR1 agonist,APJ antag,CXCR6 block,CCR6 antag,m5-HT2A agonist,APJ ag
O=C(OCn1ncc(Br)c(Br)c1=O)c1ccc(F)cc1,–,–,47,–,–,–
CCO[C@@H]1OC(C(=O)N2CCOCC2)=C[C@H](c2ccc(Br)cc2)[C@H]1CCCO,–,–,–,–,17.8,–
COc1cccc(N2CCN(C(=O)c3cccc(NC4=NC5CS(=O)(=O)CC5S4)c3)CC2)c1 (centres undefined),–,–,–,–,–,–
O=C(Nc1c(C(=O)N2CCOCC2)cnn1-c1ccccc1)c1ccccc1,–,–,–,–,–,–
CCOC(=O)C1NN=C(C(=O)c2ccccc2)C1c1ccc(Cl)cc1 (centres undefined),–,46.7,–,–,–,–
O=C(O)c1cc(-c2ccc(/C=N/Nc3ccc([N+](=O)[O-])cn3)o2)ccc1Cl,·,·,–,51,–,·
CCC(=O)Nc1c(C#N)c2nc3ccccc3nc2n1C1CCCCC1,–,–,–,–,–,–
Cc1cc(C)cc(Cn2c3ccc(NC(=O)NCCc4cccs4)cc3c(=O)n2C)c1,·,·,–,·,–,·
CN(C)c1ccc(C=c2c3ccccc3n3c2cc(-c2ccccc2)[n+]3C)cc1,·,·,52,62,–,·
Cn1cc(/C=C2\SC(=O)NC2=S)c2ccccc21,–,–,–,53,–,–
Cc1n[nH]c(C)c1Sc1ccccc1N=Cc1cc(Cl)cc([N+](=O)[O-])c1O,–,–,55,–,–,–
O=C1C(Nc2ccccc2)=C/C(=N/S(=O)(=O)c2cccs2)c2ccccc21,·,·,42,64,–,·
O=Nc1c(-c2c(O)[nH]c3cc(Br)ccc23)[nH]c2ccccc12,–,–,60.6,74.5,–,–
COc1ccc(NC(=O)NC2CCCCCCC2)cc1,–,–,–,–,–,–
NS(=O)(=O)c1ccc(NC(=O)c2ccc(F)cc2F)c(NC(=O)c2ccc(F)cc2F)c1,–,–,–,50.7,–,–
COc1ccc(N2CCN(C(=O)CN(Cc3ccc(Cl)cc3)S(C)(=O)=O)CC2)cc1,–,–,71,–,–,–
Cc1[nH]n(-c2ccccc2)c(=O)c1/C=N/N1C(=O)c2ccc3c4c(ccc(c24)C1=O)CC3,–,–,38.4,·,–,–
CC(CCc1ccccc1)NC(=S)NC(=O)c1ccco1 (centres undefined),–,–,–,–,–,–
COc1ccc(S(=O)(=O)N2CCN(C(=O)c3ccccc3Cc3ccccc3)CC2)cc1OC,·,·,–,·,–,·
O=C(NCCN1CCCCC1)Nc1cccc(F)c1,–,–,–,–,–,–
CCN(c1ccccc1)S(=O)(=O)c1ccc(OC)c(NC(=O)CN2C(=O)NC(C)(C)C2=O)c1,–,–,–,–,–,–
O=[N+]([O-])c1ccc(N=Cc2sc3ccccc3c2O)cc1,–,–,–,52,–,–
Cc1cc(C)c2c(=O)n(CC(=O)Nc3cccc(F)c3)sc2n1,–,–,–,–,–,–
Cc1ccc2c(c1)CO[C@@]21O[C@H](CCO)C[C@H](O)[C@H]1O,·,·,–,·,–,·
COc1ccccc1N1CCN(C(=O)CCc2ccc(S(=O)(=O)NC(C)C)cc2)CC1,–,–,–,–,–,–
SMILES,NTR1 agonist,APJ antag,CXCR6 block,CCR6 antag,m5-HT2A agonist,APJ ag
CN(C)CC(O)c1ccc(C=Cc2ccc(Cl)cc2)cc1 (centres undefined),·,·,–,88,–,·
COc1ccc(OCCCC(=O)Nc2ncn[nH]2)cc1,–,–,–,–,–,–
COc1ccc(/C=c2\sc3nc(=O)c(C)nn3c2=O)c(OC)c1,–,–,–,82.7,–,–
COc1ccc(N2CSC3=C(C#N)C(c4cc(OC)c(OC)cc4OC)CC(=O)N3C2)c(OC)c1 (centres undefined),–,–,–,–,–,25
O=[N+]([O-])c1ccc(O)c(/C=N\N=C2c3ccccc3-c3ccccc32)c1,–,–,–,56,–,–
CC(C)(C)c1ccc(OCC(=O)NNC(=S)NC(=O)c2ccco2)c(Br)c1,–,–,–,56,–,–
Cc1ccc(C)c(NC(=O)CCN2CCN(C)CC2)c1,–,–,–,–,–,–
Cc1ccc(-c2cc(-c3ccc(C)o3)nc(N)c2C#N)cc1,–,–,–,–,–,–
Cc1cc(C)nc(N/N=C/c2cc(Br)ccc2O)n1,–,–,44.5,–,–,–
O=C(NCc1ccco1)c1ccc(-c2ccc(F)c(F)c2)c2ccoc12,·,·,–,·,–,·
Cc1cccc(N2CCN(C(=O)Cn3sc4nc(C)cc(C)c4c3=O)CC2C)c1 (centres undefined),–,–,–,72,–,–
O=[N+]([O-])c1ccc2nc(NN=Cc3ccc(O)cc3)sc2c1,·,·,55.4,78.0,–,·
CCOC(=O)C1=C(C)NC(C)=C(C(=O)OCC)C1/C=C/c1ccccc1OC,–,–,–,–,–,–
CCC(C(=O)N1CCN(c2cccc(Cl)c2)CC1)c1ccccc1 (centres undefined),–,–,–,–,–,–
COc1cc(/C=C2\SC(c3ccccc3)=NC2=O)cc(Cl)c1O,·,·,–,74,–,·
O=C(NC1CCCc2ccccc21)C1CCCN(S(=O)(=O)c2cnc[nH]2)C1 (centres undefined),–,–,–,–,–,–
Fc1ccc(NC(=S)N2CCN(c3cccc(C(F)(F)F)c3)CC2)cc1,–,–,–,–,–,–
COc1cc2nc(SCc3ccc(Cl)cc3Cl)n(Cc3cccs3)c(=N)c2cc1OC,–,–,–,–,–,–
COc1cc(/C=C2\SC(c3ccc(C)cc3)=NC2=O)cc(OC)c1OC,–,–,–,–,–,–
CC(=O)OCn1ncc(N2CCOCC2)c(Br)c1=O,–,–,–,–,–,–
COc1cc2[nH]c(C(=O)N3CCc4ccccc43)cc2c(OC)c1OC,–,–,–,–,–,–
Nc1c(Cl)ncnc1N/N=C/c1ccc2ccccc2n1,·,·,53,84,–,·
CC1(C(=O)NS(=O)(=O)C2CC2)CCN(C(=O)c2cc3ccccc3s2)C1 (centres undefined),·,·,–,·,–,·
c1ccc(Nc2nc(N3CCCCC3)nc(N3CCCCC3)n2)cc1,–,–,–,–,–,–
COc1cccc(CN2CCNC(=O)C2CC(=O)O)c1OC (centres undefined),–,–,–,–,14.5,–
COc1ccc2cc(C)c3nnc(SCC(=O)Nc4cc(OC)c(OC)cc4C(=O)O)n3c2c1,–,–,–,–,–,–
O=C(O)c1ccc(/C=C2\SC(=S)N(Nc3ccccc3)C2=O)cc1,–,–,–,–,–,–
Cc1ccc(CC(=O)N2CCN(C(=O)C3CCCO3)CC2)cc1 (centres undefined),–,–,–,–,–,–
O=C1NC[C@H](c2ccccc2)OC(=O)[C@@H](Cc2ccc(F)cc2)CC/C=C/C[C@H]1CC(=O)N(CCO)Cc1ccccc1,–,·,–,–,–,·
O=[N+]([O-])c1ccc(N=Nc2c(Cl)cc(O)cc2Cl)cc1,·,·,44,74,–,·
